From ChEMBL document CHEMBL1147605, “Syntheses and biological evaluation of new fluoroquinolone antibacterials containing chiral oxiimino pyrrolidine” (Bioorg Med Chem Lett, 2004)

Experiments:
[1] = Half-life period for the compound was determined in rats at 50 mg/kg dose; assay type: ADME, organism-based; parameters: dose 50 mg/kg; conditions: rat, in vivo
[2] = Plasma concentration for the compound was determined in rats at 50 mg/kg dose; assay type: ADME, organism-based; parameters: dose 50 mg/kg; conditions: rat
Summary of the method: (§1)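 Pharmacokinetics were measured in SD rats given 50mg/kg, reporting Cmax, Tmax, T1/2 and AUC.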

[3] = Time for maximum plasma concentration reached by compound was determined in rats at 50 mg/kg dose; assay type: ADME, organism-based; parameters: dose 50 mg/kg; conditions: rat; summary of the method: as §1
[4] = Maximum plasma concentration reached by compound was determined in rats at 50 mg/kg dose; assay type: ADME, organism-based; parameters: dose 50 mg/kg; conditions: rat; summary of the method: as §1
Enterococcus sp. = test: In vitro antibacterial activity against the Ofloxacin Resistant Enterococcus knothe 101; assay type: functional
Summary of the method: (§2)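 MICs by agar dilution following National Committee for Clinical Laboratory Standards recommendations; all strains obtained from Hoechst.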

Enterobacter cloacae = test: In vitro antibacterial activity against the Enterobacter cloacae 1321 E; assay type: functional
Escherichia coli [5] = test: In vitro antibacterial activity against the Escherichia coli 078; assay type: functional
HepG2 = test: Cytotoxicity was determined for the compound in HepG2 cell line; assay type: functional, cell-based; conditions: Homo sapiens
Klebsiella = test: In vitro antibacterial activity against the Ofloxacin Resistant Klebsiella species 30-92; assay type: functional; summary of the method: as §2
Pseudomonas aeruginosa [6] = test: In vitro antibacterial activity against the Ofloxacin Resistant Pseudomonas aeruginosa 279II; assay type: functional; summary of the method: as §2
Pseudomonas aeruginosa [7] = test: In vitro antibacterial activity against the Pseudomonas aeruginosa 1592E; assay type: functional
Pseudomonas aeruginosa [8] = test: In vitro antibacterial activity against the Pseudomonas aeruginosa 1771M; assay type: functional
Salmonella typhimurium = test: In vitro antibacterial activity against the Salmonella Typhimurium; assay type: functional, Salmonella enterica subsp. enterica serovar Typhimurium; conditions: Salmonella enterica
[9] = system: Staphylococcus epidermidis; test: In vitro antibacterial activity against the Ofloxacin Resistant Staphylococcus epidermidis 291; assay type: functional; summary of the method: as §2
[10] = system: Staphylococcus epidermidis; test: In vitro antibacterial activity against the Ofloxacin Resistant Staphylococcus epidermidis 319; assay type: functional; summary of the method: as §2
Staphylococcus aureus [11] = test: In vitro antibacterial activity against the Ofloxacin Resistant Staphylococcus aureus 179; assay type: functional; summary of the method: as §2
Staphylococcus aureus [12] = test: In vitro antibacterial activity against the Ofloxacin Resistant Staphylococcus aureus 293; assay type: functional; summary of the method: as §2
Staphylococcus aureus [13] = test: In vitro antibacterial activity against the Ofloxacin Resistant Staphylococcus aureus 303; assay type: functional; summary of the method: as §2
Staphylococcus aureus [14] = test: In vitro antibacterial activity against the Methicillin-Resistant Staphylococcus aureus (MRSA) 690 E; assay type: functional; summary of the method: as §2
Staphylococcus aureus [15] = test: In vitro antibacterial activity against the Methicillin-Resistant Staphylococcus aureus (MRSA) 692 E; assay type: functional; summary of the method: as §2
Staphylococcus aureus [16] = test: In vitro antibacterial activity against the Methicillin-Resistant Staphylococcus aureus (MRSA) 697 E; assay type: functional; summary of the method: as §2
Staphylococcus aureus [17] = test: In vitro antibacterial activity against the Methicillin-Resistant Staphylococcus aureus (MRSA) 701 E; assay type: functional; summary of the method: as §2
Staphylococcus aureus [18] = test: In vitro antibacterial activity against the Methicillin-Resistant Staphylococcus aureus (MRSA) 705 E; assay type: functional; summary of the method: as §2
Staphylococcus aureus [19] = test: In vitro antibacterial activity against the Methicillin-Resistant Staphylococcus aureus (MRSA) 707 E; assay type: functional; summary of the method: as §2
Staphylococcus aureus [20] = test: In vitro antibacterial activity against the Staphylococcus aureus SG511; assay type: functional
Streptococcus pyogenes [21] = test: In vitro antibacterial activity against the Streptococcus pyogenes 308A; assay type: functional
Streptococcus pyogenes [22] = test: In vitro antibacterial activity against the Streptococcus pyogenes 77A; assay type: functional
V79-4 = test: Cytotoxicity was determined for the compound in V79-4 cell line; assay type: functional, cell-based; conditions: Cricetulus griseus
Escherichia coli [23] = test: In vitro antibacterial activity against the Escherichia coli DC 2; assay type: functional
Staphylococcus aureus [24] = test: In vitro antibacterial activity against the Staphylococcus aureus 285; assay type: functional

Row | SMILES | MIC (Enterococcus sp.) [mg/L] | MIC (Enterobacter cloacae) [mg/L] | MIC (Escherichia coli [5]) [mg/L] | MIC (Klebsiella) [mg/L] | MIC (Pseudomonas aeruginosa [6]) [mg/L] | MIC (Pseudomonas aeruginosa [7]) [mg/L] | MIC (Pseudomonas aeruginosa [8]) [mg/L] | MIC (Salmonella typhimurium) [mg/L] | MIC [9] [mg/L] | MIC [10] [mg/L] | MIC (Staphylococcus aureus [11]) [mg/L] | MIC (Staphylococcus aureus [12]) [mg/L] | MIC (Staphylococcus aureus [13]) [mg/L] | MIC (Staphylococcus aureus [14]) [mg/L] | MIC (Staphylococcus aureus [18]) [mg/L] | MIC (Staphylococcus aureus [20]) [mg/L] | MIC (Streptococcus pyogenes [21]) [mg/L] | MIC (Streptococcus pyogenes [22]) [mg/L] | MIC (Escherichia coli [23]) [mg/L] | MIC (Staphylococcus aureus [24]) [mg/L] | further results
1 | CO/N=C1\CN(c2nc3c(cc2F)c(=O)c(C(=O)O)cn3C2CC2)C[C@]1(C)CN.Cl | 0.098 | 0.007 | 0.025 | 1.56 | 6.25 | 1.56 | 0.781 | 0.013 | 0.195 | 0.391 | 0.098 | 0.098 | 0.098 | < 0.002 | 0.004 | 0.004 | 0.098 | 0.013 | 0.049 | 0.007 | half-life [1]: 4.5 h; AUC [2]: 90.8 µg·h/mL; Tmax [3]: 2 h; Cmax [4]: 9.06 µg/mL; IC50 (HepG2): 37.3 mg/L; MIC (Staphylococcus aureus [15]): < 0.002 mg/L; MIC (Staphylococcus aureus [16]): < 0.002 mg/L; MIC (Staphylococcus aureus [17]): < 0.002 mg/L; MIC (Staphylococcus aureus [19]): < 0.002 mg/L; IC50 (V79-4): 5.49 mg/L
2 | CO/N=C1\CN(c2nc3c(cc2F)c(=O)c(C(=O)O)cn3C2CC2)C[C@@]1(C)CN.Cl | 0.391 | 0.007 | 0.025 | 3.12 | 6.25 | 0.781 | 0.391 | 0.013 | 3.12 | 6.25 | 1.56 | 1.56 | 0.781 | 0.025 | 0.049 | 0.049 | 0.195 | 0.098 | 0.098 | 0.049 | MIC (Staphylococcus aureus [15]): 0.025 mg/L; MIC (Staphylococcus aureus [16]): 0.025 mg/L; MIC (Staphylococcus aureus [17]): 0.049 mg/L; MIC (Staphylococcus aureus [19]): 0.013 mg/L
3 | CC1(CN)CN(c2nc3c(cc2F)c(=O)c(C(=O)O)cn3C2CC2)C/C1=N/OCc1ccccc1.Cl (stereo unspecified) |  | 0.049 | 0.049 |  |  | 6.25 | 1.56 | 0.098 |  |  |  |  |  |  |  | < 0.002 | 0.195 | 0.025 | 0.098 | < 0.002 | 
4 | CO/N=C1\CN(c2nc3c(cc2F)c(=O)c(C(=O)O)cn3C2CC2)CC1(C)CN.Cl (stereo unspecified) | 0.098 | 0.004 | 0.004 | 1.56 | 6.25 | 0.781 | 0.391 | 0.007 | 0.391 | 0.391 | 0.195 | 0.195 | 0.195 | 0.004 | 0.013 | 0.004 | 0.098 | 0.025 | 0.049 | 0.007 | MIC (Staphylococcus aureus [15]): < 0.002 mg/L; MIC (Staphylococcus aureus [16]): 0.007 mg/L; MIC (Staphylococcus aureus [17]): 0.007 mg/L; MIC (Staphylococcus aureus [19]): < 0.002 mg/L
5 | CO/N=C1\CN(c2c(F)c(N)c3c(=O)c(C(=O)O)cn(C4CC4)c3c2F)CC1(C)CN.Cl (stereo unspecified) | 0.025 | < 0.002 | < 0.002 | 0.781 | 6.25 | 0.391 | 0.195 | < 0.002 | 0.025 | 0.049 | 0.025 | 0.025 | 0.025 |  | 0.004 | < 0.002 | 0.013 | < 0.002 | 0.007 |  | 
6 | CO/N=C1\CN(c2c(F)cc3c(=O)c(C(=O)O)cn(C4CC4)c3c2Cl)CC1(C)CN.Cl (stereo unspecified) |  | 0.004 | 0.007 |  |  | 0.781 | 0.195 | 0.025 |  |  |  |  |  |  |  | 0.007 | 0.195 | 0.025 | 0.025 | 0.007 | 
